Assay [1] concerns Mus musculus. In words: Antiobesity activity in high fat diet-induced obese Ptpn1fl/fl null C57BL/6 mouse treated with rAAV-CMV-Cre-GFP for deletion of PTP1B assessed as reduction in body weight at 100 ug/kg, ip for 10 consecutive days. The class given is functional, organism-based. Put shortly: (§1)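 Male Ptpn1fl/fl, Ptpn2fl/fl or double-floxed mice: chow 8 weeks, then high-fat diet (45% energy from fat) 12 weeks. Bilateral intra-ARC stereotaxic injection of rAAV-CMV-Cre-GFP or rAAV-CMV-GFP, 100 nL/side. After 2 weeks recovery, vehicle or 100 μg/kg ip daily at 6 pm for 10 days; body weight tracked; two-way repeated-measures ANOVA with Tukey test; means ± SEM.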

Assay [2] has as its target T1, Tyrosine-protein phosphatase non-receptor type 1 (Homo sapiens, UniProt P18031).
T1 sequence (P18031 whole entry): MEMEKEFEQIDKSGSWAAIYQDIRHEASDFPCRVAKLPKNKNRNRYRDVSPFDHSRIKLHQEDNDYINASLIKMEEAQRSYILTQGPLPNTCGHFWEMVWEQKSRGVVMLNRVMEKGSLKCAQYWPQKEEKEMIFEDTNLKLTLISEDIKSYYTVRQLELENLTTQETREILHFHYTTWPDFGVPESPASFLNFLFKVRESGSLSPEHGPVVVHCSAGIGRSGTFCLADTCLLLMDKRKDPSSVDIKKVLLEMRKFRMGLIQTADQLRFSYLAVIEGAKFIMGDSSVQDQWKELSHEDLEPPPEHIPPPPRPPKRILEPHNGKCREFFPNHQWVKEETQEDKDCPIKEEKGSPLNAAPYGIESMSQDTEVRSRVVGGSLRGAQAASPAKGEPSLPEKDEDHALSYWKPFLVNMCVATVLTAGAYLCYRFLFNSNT
In words: Inhibition of human N-terminal His6-tagged PTP1B catalytic domain (1 to 298 residues) expressed in Escherichia coli strain Rosetta2 (DE3) using DiFMUP as substrate preincubated for 10 mins followed by substrate addition and measured after 10 mins by fluorescence assay. Put shortly:
(§2)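 Tag-cleaved, SEC-purified enzyme at 1 nM, preincubated 10 min with compound at 15 concentrations from 0–500 μM (5% DMSO final) in 25 mM Bis-Tris propane pH 7.5, 50 mM NaCl, 2 mM EDTA. DiFMUP added at each construct's Km (10, 7, 10, 9 μM for PTP1B1−298, PTP1B1−393, TCPTP1−296, TCPTP1−336). Read ex 358/em 455 nm continuously 10 min at 37 °C; triplicate; log(inhibitor)-response fit.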

Assay [3] concerns the target T2, Tyrosine-protein phosphatase non-receptor type 1 (Homo sapiens) (UniProt P18031).
T2 sequence (whole entry): T1 sequence (P18031 whole entry)
In words: Non-competitive inhibition of human N-terminal His6-tagged PTP1B catalytic domain (1 to 393 residues) expressed in Escherichia coli strain Rosetta2 (DE3) at 500 uM in presence of 4'-aminoxanilic acid by STD-NMR spectroscopic method.

Assay [4] has as its target T1, Tyrosine-protein phosphatase non-receptor type 1. In words: Binding affinity to human N-terminal His6-tagged PTP1B catalytic domain (1 to 298 residues) expressed in Escherichia coli strain Rosetta2 (DE3) by switch sense technology based assay. Put shortly: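 switchSENSE, fluorescence proximity mode: PTP1B1−298 immobilized on chip, analyte injected at increasing concentrations up to 100 μM at 100 μL/min in PE40 buffer (10 mM phosphate pH 7.4, 40 mM NaCl, 50 μM EGTA/EDTA, 0.05% Tween 20). Buffer rinse for dissociation, recorded at the three highest concentrations; kon, koff, KD fitted.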

Assay [5] has the same target. In words: Inhibition of human N-terminal His6-tagged PTP1B catalytic domain (1 to 393 residues) expressed in Escherichia coli strain Rosetta2 (DE3) using DiFMUP as substrate preincubated for 10 mins followed by substrate addition and measured after 10 mins by fluorescence assay. An outline of the steps:
as §2

The target of assay [6] is T2, Tyrosine-protein phosphatase non-receptor type 1 (Homo sapiens). In words: Covalent binding to human N-terminal His6-tagged PTP1B catalytic domain (1 to 298 residues) expressed in Escherichia coli strain Rosetta2 (DE3) by mass spectrometry. Put shortly:
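PTP1B at 2 mg/mL incubated 30 min with or without compound (1:5, 2% DMSO) in 50 mM Tris-HCl pH 7.5, 75 mM NaCl; C4 ZipTip cleanup; MALDI-TOF in CHCA matrix.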

Assay [7] is described as follows: Inhibition of mouse LMPTP-A (1 to 158 residues) expressed in Escherichia coli strain BL21(DE3) using DiFMUP as substrate preincubated for 10 mins followed by substrate addition and measured after 10 mins by fluorescence assay. An outline of the steps: (§3)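 Selectivity panel on enzymes expressed in E. coli BL21(DE3), purified by nickel affinity then size exclusion. DiFMUP fluorescence assay run as for PTP1B/TCPTP, with per-enzyme conditions in a supplementary table; nonlinear regression for IC50; three independent experiments.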

The test system of assay [8] is Mus musculus. In words: Antiobesity activity in high fat diet-induced obese Ptpn1fl/fl null C57BL/6 mouse treated with rAAV-CMV-Cre-GFP for deletion of PTP1B and TCPTP assessed as reduction in body weight at 100 ug/kg, ip for 10 consecutive days. Type of assay: functional, organism-based.
Assay [9] has as its target Receptor-type tyrosine-protein phosphatase epsilon (Homo sapiens, UniProt P23469). In words: Inhibition of human PTPRE (107 to 707 residues) expressed in Escherichia coli strain BL21(DE3) using DiFMUP as substrate preincubated for 10 mins followed by substrate addition and measured after 10 mins by fluorescence assay. Put shortly: as §3
For assay [10], the target named is Tyrosine-protein phosphatase non-receptor type 6 (Homo sapiens, UniProt P29350). In words: Inhibition of human SHP1 (245 to 521 residues) expressed in Escherichia coli strain BL21(DE3) using DiFMUP as substrate preincubated for 10 mins followed by substrate addition and measured after 10 mins by fluorescence assay. Put shortly:
as §3

Assay [11] concerns the target T2, Tyrosine-protein phosphatase non-receptor type 1 (Homo sapiens). In words: Inhibition of human N-terminal His6-tagged PTP1B catalytic domain (1 to 393 residues) expressed in Escherichia coli strain Rosetta2 (DE3) using DiFMUP as substrate preincubated for 10 mins followed by substrate addition and measured after 10 mins in presence of 0.1 mg/ml BSA by fluorescence assay. An outline of the steps: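 DiFMUP IC50 assay (1 nM enzyme, 10 min preincubation, substrate at Km, 37 °C, ex 358/em 455 nm), repeated as an aggregation check under three altered conditions: 10-fold enzyme (10 nM), 0.05% Tween 20, or 0.1 mg/mL BSA in buffer.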

The subject of assay [12] is Mus musculus. In words: Antiobesity activity in high fat diet-induced obese Ptpn1fl/fl null C57BL/6 mouse assessed as reduction in body weight at 100 ug/kg, ip for 10 consecutive days. Type of assay: functional, organism-based. An outline of the steps:
as §1

pIC50, pKd: −log10 of the molar value. Active and inactive are the calls of the source. The calls are words filed in the database; no cut-off is given here.

Sequence of Tyrosine-protein phosphatase non-receptor type 6 (P29350 whole entry, the tested form may be a part): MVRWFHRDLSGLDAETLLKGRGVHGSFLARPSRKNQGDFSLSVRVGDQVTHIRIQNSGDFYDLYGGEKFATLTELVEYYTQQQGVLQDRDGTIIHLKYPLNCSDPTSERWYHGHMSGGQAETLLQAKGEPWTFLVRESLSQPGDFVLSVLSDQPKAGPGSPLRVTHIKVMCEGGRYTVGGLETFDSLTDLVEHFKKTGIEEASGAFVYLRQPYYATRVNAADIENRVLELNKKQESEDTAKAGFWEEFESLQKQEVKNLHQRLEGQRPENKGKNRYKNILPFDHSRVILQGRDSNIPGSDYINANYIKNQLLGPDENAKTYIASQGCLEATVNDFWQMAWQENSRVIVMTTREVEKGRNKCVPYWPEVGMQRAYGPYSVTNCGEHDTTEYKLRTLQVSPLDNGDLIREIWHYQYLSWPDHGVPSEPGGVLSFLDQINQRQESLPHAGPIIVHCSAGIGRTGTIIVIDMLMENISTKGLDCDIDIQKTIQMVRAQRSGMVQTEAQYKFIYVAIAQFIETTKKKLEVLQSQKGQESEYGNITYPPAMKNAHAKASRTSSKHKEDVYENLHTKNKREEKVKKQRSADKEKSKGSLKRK
Sequence of Receptor-type tyrosine-protein phosphatase epsilon (P23469 whole entry, the tested form may be a part): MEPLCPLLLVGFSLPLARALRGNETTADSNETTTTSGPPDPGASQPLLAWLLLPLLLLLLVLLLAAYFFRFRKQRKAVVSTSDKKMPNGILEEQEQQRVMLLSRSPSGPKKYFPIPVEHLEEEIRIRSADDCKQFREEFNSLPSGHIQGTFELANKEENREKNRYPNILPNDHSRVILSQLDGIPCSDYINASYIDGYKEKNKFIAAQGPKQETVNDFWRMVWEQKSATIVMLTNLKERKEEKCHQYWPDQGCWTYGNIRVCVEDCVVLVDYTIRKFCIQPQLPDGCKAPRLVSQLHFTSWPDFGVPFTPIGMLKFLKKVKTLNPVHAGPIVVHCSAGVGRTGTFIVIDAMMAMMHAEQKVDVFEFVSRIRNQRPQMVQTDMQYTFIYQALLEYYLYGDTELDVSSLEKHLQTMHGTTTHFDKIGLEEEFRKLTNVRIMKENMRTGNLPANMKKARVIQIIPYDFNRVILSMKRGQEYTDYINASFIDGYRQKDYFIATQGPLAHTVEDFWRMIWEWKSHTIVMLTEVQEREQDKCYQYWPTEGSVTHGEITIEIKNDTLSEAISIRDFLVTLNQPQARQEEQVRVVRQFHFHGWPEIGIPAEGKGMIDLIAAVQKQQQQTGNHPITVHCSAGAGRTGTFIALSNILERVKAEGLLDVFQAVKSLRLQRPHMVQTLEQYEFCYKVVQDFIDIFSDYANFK

For `CC1=C(O)C(=O)C=C2C1=CC=C1[C@@]2(C)CC[C@@]2(C)[C@@H]3C[C@](C)(C(=O)O)CC[C@]3(C)CC[C@]12C` [CELASTROL], the result in [1], in assay [6] and in [8] was inactive. The negative logarithm of the IC50 (pIC50) (in general, the IC50 on a negative log10 scale, so that one unit is a factor of ten) is 5.32 in assay [2]; 5.68 in assay [5]; 4.02 in assay [7]; below 3.30 in assay [9]; 5.51 in [10]. Moreover, the inhibition entry in assay [3] and in assay [11] was “Active” in each case. In assay [4], the pKd – broadly, the Kd on a negative log10 scale, so that one unit is a factor of ten – was 5.22. Besides, the result in assay [12] was Active.

The values above are taken from ChEMBL document CHEMBL4371044, “Celastrol Promotes Weight Loss in Diet-Induced Obesity by Inhibiting the Protein Tyrosine Phosphatases PTP1B and TCPTP in the Hypothalamus” (J Med Chem, 2018).
